A selection: hits, their analogues and other compounds. The true share with any hit is near 2.7%.
OX1R antag-1: antagonists of human orexin 1 receptor. CHO/OX1R cells, Fluo-8 calcium fluorescence, orexin A. inhibition, % at 5 µM. 330,000 compounds, 0.43% hits. AID 434989;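 active = inhibition above its plate's threshold, mean inhibition of all tested compounds on the plate plus 3 SD, cut at about 37% in these data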;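 note: 0% = orexin A challenge wells and 100% = SB-334867-A antagonist wells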
Target sequence (O43613 whole entry, looked up): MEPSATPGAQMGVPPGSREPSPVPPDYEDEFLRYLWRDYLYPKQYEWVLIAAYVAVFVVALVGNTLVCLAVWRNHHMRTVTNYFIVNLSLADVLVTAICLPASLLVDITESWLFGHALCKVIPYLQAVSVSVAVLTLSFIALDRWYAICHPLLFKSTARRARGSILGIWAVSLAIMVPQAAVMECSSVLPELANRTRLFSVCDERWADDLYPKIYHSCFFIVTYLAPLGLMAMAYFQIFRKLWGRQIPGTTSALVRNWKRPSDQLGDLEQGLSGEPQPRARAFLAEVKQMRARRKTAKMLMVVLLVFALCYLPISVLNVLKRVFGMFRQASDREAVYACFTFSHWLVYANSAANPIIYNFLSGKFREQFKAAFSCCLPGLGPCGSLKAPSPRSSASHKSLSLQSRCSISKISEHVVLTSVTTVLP
OXTR potentiate: potentiators of human oxytocin receptor. P30559. CHO-OTR cells, Fluo-8 calcium fluorescence, potentiator mode; 0% = oxytocin EC15, 100% = EC100. activation, % at 3 µM. 320,000 compounds, 0.061% hits;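 active = activation above that plate's cutoff, the mean activation of tested compounds plus 3 SD, cut at about 6.6% in these data, passing the limit was not always enough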;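 note: 100% uses oxytocin at 75 nM as the full agonist control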
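System: human OTR in CHO cells / Also added: sub-maximal oxytocin, roughly EC15 / Control set: EC15 oxytocin low, 75 nM oxytocin high / Schedule: 6 min compound pre-incubation at room temperature, 100 s kinetic read / Compound: single-point 3.0 µM / Replication: singlicate / Technique: Fluo-8 calcium dye fluorescence / Read-out basis: % activation of max/min ratio relative to oxytocin controls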
CHO parental Ca: counter-screen: ATP calcium response change in parental CHO cells. 330,000 compounds, 0.63% hits. parental CHO-K1, ATP-induced calcium, Fluo-8 fluorescence. inhibition, % at 5.6 µM;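 active = inhibition above that plate's mean sample inhibition plus 3 SD, cut at about 26% in these data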;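 note: 0% = ATP-challenged DMSO wells and 100% = DMSO wells without ATP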
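Assay system – parental CHO cells · Reagent – ATP stimulus · Detection – intracellular calcium via Fluo-8 no-wash fluorescent dye · Evaluation – percent inhibition of ATP-evoked calcium rise, normalized to controls · Controls – ATP wells versus no-ATP DMSO wells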
OX1R antag-2: OX1R (human) antagonism; 330,000 compounds, 1.8% hits; AID 485270; OX1R-expressing cells, FRET antagonist read-out; O43613; inhibition, % at 6.6 µM; in the data active = inhibition mostly above about 38%, no sharp cut-off; inactive = mostly below about 40%;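 note: 0% = agonist challenge alone and 100% = reference antagonist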
OXTR ag: agonists of human oxytocin receptor; P30559; CHO-OTR cells, Fluo-8 calcium fluorescence; normalized: DMSO 0%, oxytocin 100%; activation, % at 3 µM; 320,000 compounds, 0.32% hits; AID 2435;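 active = activation above the mean of all tested compounds plus 3 SD, cutoff set per screening run, cut at about 20% in these data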;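 note: peak over basal fluorescence ratio from a 100 s FLIPR kinetic read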
V1aR counter: counter-screen for oxytocin receptor agonists: human V1a receptor agonists | 320,000 compounds, 0.25% hits | activation, % at 3 µM | P37288 | CHO-V1R cells, Fluo-8 calcium fluorescence, agonist mode; 0% DMSO, 100% 3 nM vasopressin | AID 2797;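 active = activation above the mean activation of all tested compounds plus 3 SD, per screening run, cut at about 20% in these data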;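 note: signal is peak over basal fluorescence ratio across a 100 second FLIPR read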
* marks the source's active call; other numbers are inactive results.

Screening CC[C@@]1(C(=O)OC)N[C@H](CN(C)S(=O)(=O)c2ccc(C(F)(F)F)cc2)[C@@H]2C(=O)N(C)C(=O)[C@@H]21 returned OX1R antag-1 -38, OXTR potentiate -2, CHO parental Ca -19, OX1R antag-2 4, OXTR ag -1 and V1aR counter 1.
CCc1noc(C)c1C(=O)N1CCCSC1=Nc1ccccc1Cl was read as OX1R antag-1 -28, OXTR potentiate -8, CHO parental Ca -18, OX1R antag-2 19, OXTR ag -2 and V1aR counter -1.
For O=C(CS(=O)CC(=O)N(CC(=O)NC1CCCC1)c1ccccc1F)Nc1ccc(F)cc1 (configuration not stated) the results were OX1R antag-1 -11, OXTR potentiate 1, CHO parental Ca -11, OX1R antag-2 -2, OXTR ag 2 and V1aR counter 0.
Cc1cccc(N/C=C/C(=C(C#N)C#N)N(C)C)c1 was read as OX1R antag-1 2, OXTR potentiate 0, CHO parental Ca -3, OX1R antag-2 6, OXTR ag 1 and V1aR counter 0.
`CCOc1ccc(Nc2oc(-c3cccs3)nc2C#N)cc1` gave OX1R antag-1 19, OXTR potentiate -12, CHO parental Ca 4, OX1R antag-2 57*, OXTR ag -1 and V1aR counter 0.
Screening CCOc1ccccc1CNC(=O)c1cc2oc3ccccc3c2n1CC returned OX1R antag-1 -14, OXTR potentiate -5, CHO parental Ca -13, OX1R antag-2 53*, OXTR ag -1 and V1aR counter 1.
For CC(C)CN1C(=O)c2ccc(C(=O)Nc3nccs3)cc2C1=O the results were OX1R antag-1 -21, OXTR potentiate -8, CHO parental Ca -8, OX1R antag-2 14, OXTR ag 1 and V1aR counter 1.
Cc1cccc(NC(=O)CC2c3ccccc3Oc3ccccc32)c1 was read as OX1R antag-1 -11, OXTR potentiate -2, CHO parental Ca -12, OX1R antag-2 51*, OXTR ag -2 and V1aR counter 1.
For Cc1ccc(/C=C/c2ccc(N(C)C)cc2)[n+](C)c1 the results were OX1R antag-1 -8, OXTR potentiate -3, CHO parental Ca 15, OX1R antag-2 39*, OXTR ag 4 and V1aR counter 4.
`CCN(CC)S(=O)(=O)c1cccc(NC(=O)CCSc2ccc(Cl)cc2)c1` gave OX1R antag-1 10, OXTR potentiate -9, CHO parental Ca 48*, OX1R antag-2 6, OXTR ag 2 and V1aR counter 4.
`CCC(O)C1CCN(C(=O)c2cc(COc3ccc4ncccc4c3)on2)CC1` (configuration not stated) gave OX1R antag-1 12, OXTR potentiate -30, CHO parental Ca 31*, OX1R antag-2 30, OXTR ag 14 and V1aR counter 12.
`Cc1c(Cl)ccc2c1NC(=O)[C@]21N[C@@H](Cc2ccccc2)[C@H]2C(=O)N(c3ccc(F)cc3)C(=O)[C@H]21` gave OX1R antag-1 19, OXTR potentiate -12, CHO parental Ca 5, OX1R antag-2 2, OXTR ag 27* and V1aR counter 24*.
Screening Cc1cccc(Nc2ccc3nonc3c2[N+](=O)[O-])c1C returned OX1R antag-1 5, OXTR potentiate -1, CHO parental Ca 3, OX1R antag-2 8, OXTR ag -1 and V1aR counter 0.
`CN(C)S(=O)(=O)c1cccc(NC(=O)c2ccc(NS(=O)(=O)c3cccs3)cc2)c1` gave OX1R antag-1 2, OXTR potentiate -5, CHO parental Ca -2, OX1R antag-2 -2, OXTR ag 0 and V1aR counter 0.
`Cc1nnc2n1N=CC=C(c1ccccc1)S2` gave OX1R antag-1 -4, OXTR potentiate -6, CHO parental Ca -9, OX1R antag-2 54*, OXTR ag -1 and V1aR counter 0.

High-throughput results from PubChem.
